Experimental data taken from ChEMBL document CHEMBL2390852, “Anti-influenza active and low toxic N-phenyl-substituted β-amidoamidines structurally related to natural antibiotic amidinomycin” (Bioorg Med Chem Lett, 2013).
pEC50: −log10 of the molar value. Activity calls are given as the source filed them. The rule behind the calls is not given here.

How the values were obtained:
H3N2 subtype [1] = test: Antiviral activity against Influenza A virus (A/Aichi/2/1968(H3N2))-infected in Balb/c mouse at 0.1 LD50/dose, sc for 5 times measured after 7 to 14 days; type: functional, organism-based
How it was run: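 Balb/c mice of both sexes, 10 per group, were infected intranasally with mouse-adapted virus. […] Vehicle controls received the same schedule. Survivors were counted on days 7 and 14.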

Influenza A virus [2] = test: Antiviral activity against influenza A virus A/St. Petersburg/34/72 (H3N2) infected in dog MDCK cells using chicken erythrocytes by hemadsorption assay; type: functional, organism-based
How it was run: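 Hemadsorption of chicken erythrocytes was used alongside the CPE read-out on infected MDCK cells after 48 h compound incubation at 37 °C in 5% CO2. The results of the two assays were averaged.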

[3] = tested on: influenza A virus A/St. Petersburg/34/72 (H3N2); test: Therapeutic index, ratio of CC50 for dog MDCK cells to EC50 for 100 infective dose of influenza A virus A/St. Petersburg/34/72 (H3N2; type: cell-based; details: read-out: Ratio CC50/EC50
[4] = tested on: influenza A virus A/St. Petersburg/34/72 (H3N2); test: Therapeutic index, ratio of CC50 for dog MDCK cells to EC50 for 1 infective dose of influenza A virus A/St. Petersburg/34/72 (H3N2); type: cell-based; details: read-out: Ratio CC50/EC50
[5] = Cytotoxicity against dog MDCK cells after 48 hrs by MTT assay; type: cell-based, Canis lupus familiaris
How it was run: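 MDCK cells were incubated with compound at various concentrations for 48 h. CC50 is the concentration causing 50% reduction of cell viability. Values are means of 2–4 separate experiments.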

Influenza A virus [6] = test: Antiviral activity against 100 infective dose of influenza A virus A/St. Petersburg/34/72 (H3N2) infected in dog MDCK cells assessed as virus-induced cytopathic effect after 48 hrs; type: functional, organism-based
How it was run: (§1)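 MDCK cells in maintenance medium were infected with 1 infective dose or 100 doses, where 1 dose induced 50 3% cell death under standard conditions. Cells were incubated with compound at various concentrations for 48 h at 37 °C in 5% CO2. CPE was scored against cell and virus controls, and EC50 is the concentration giving 50% inhibition of CPE. Values are means of 2–4 separate experiments.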

Influenza A virus [7] = test: Antiviral activity against 1 infective dose of influenza A virus A/St. Petersburg/34/72 (H3N2) infected in dog MDCK cells assessed as virus-induced cytopathic effect after 48 hrs; type: functional, organism-based; how it was run: as §1
H3N2 subtype [8] = test: Antiviral activity against Influenza A virus (A/Aichi/2/1968(H3N2))-infected in Balb/c mouse at </= 100 mg/kg, sc after 7 to 14 days; type: functional, organism-based; parameters: dose 100 mg/kg
[9] = Acute toxicity in sc dosed Balb/c mouse after 5 days; type: organism-based; details: in vivo
How it was run: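 Male Balb/c mice, four per group, given single SC doses rising from 1000 to 4000 mg/kg in 500 mg/kg steps, in saline/DMSO 4:1 (200 µL total). LD50 was taken as the dose giving 50% mortality, with toxicity estimated in a 5 days test.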

Mus musculus [10] = test: Sub-acute toxicity in Balb/c mouse assessed as change in body weight at 300 mg/kg, sc administered for 6 days measured on day 10; type: organism-based; parameters: dose 300 mg/kg, route subcutaneous; details: in vivo, 144 h
How it was run: (§2)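 Four mice, two of each sex, were given 300 mg/kg SC daily for 6 days. Behaviour and body weight were assessed at day 10.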

Mus musculus [11] = test: Sub-acute toxicity in Balb/c mouse assessed as behavioural change at 300 mg/kg, sc administered for 6 days measured on day 10; type: organism-based; parameters: dose 300 mg/kg, route subcutaneous; details: in vivo, 144 h; how it was run: as §2
Mus musculus [12] = test: Sub-acute toxicity in Balb/c mouse assessed as survival at 1000 mg/kg, sc after 10 days; type: organism-based; parameters: dose 1000 mg/kg, route subcutaneous; details: in vivo, 240 h
How it was run: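 Four male Balb/c mice each received a single SC dose of 1000 mg/kg in saline/DMSO 4:1. Survival was followed for at least 10 days.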

SMILES: CCCCCCCCCCC(=O)N(CC(C)/C(=N\c1ccccc1)Nc1ccccc1)c1ccccc1.Cl (racemic)
- Activity (H3N2 subtype [1]): Active
- Activity (Influenza A virus [2]): Active
- selectivity ratio [3]: 128
- selectivity ratio [4]: 514
- CC50 at 48 h [5]: 936 µM
- pEC50 (Influenza A virus [6]): 5.14
- pEC50 (Influenza A virus [7]): 5.74
- Activity (H3N2 subtype [8]): inactive
- LD50 at 120 h [9]: 3500 mg/kg

SMILES: CCCCCCCCCCCCC(=O)N(CC(C)/C(=N\c1ccccc1)Nc1ccccc1)c1ccccc1.Cl (racemic)
- Activity (H3N2 subtype [1]): Active
- selectivity ratio [3]: 32
- selectivity ratio [4]: 128
- CC50 at 48 h [5]: 890 µM
- pEC50 (Influenza A virus [6]): 4.56
- pEC50 (Influenza A virus [7]): 5.16
- Activity (H3N2 subtype [8]): inactive
- LD50 at 120 h [9]: 4000 mg/kg

SMILES: CCCCCCCCCCCCCCCCCC(=O)N(CC(C)/C(=N\c1ccccc1)Nc1ccccc1)c1ccccc1 (racemic)
- selectivity ratio [3]: 17
- selectivity ratio [4]: 80
- CC50 at 48 h [5]: 1240 µM
- pEC50 (Influenza A virus [6]): 4.14
- pEC50 (Influenza A virus [7]): 4.81

SMILES: CC(CNc1ccccc1)/C(=N\c1ccccc1)Nc1ccccc1 (racemic)
- CC50 at 48 h [5]: 85 µM
- pEC50 (Influenza A virus [6]): ≤ 3.70
- pEC50 (Influenza A virus [7]): ≤ 3.70

SMILES: CC(CN(C(=O)c1ccccc1)c1ccccc1)/C(=N\c1ccccc1)Nc1ccccc1 (racemic)
- selectivity ratio [4]: < 2.85
- CC50 at 48 h [5]: 286 µM
- pEC50 (Influenza A virus [6]): ≤ 3.70
- pEC50 (Influenza A virus [7]): < 4.00

SMILES: CC(=O)N(CC(C)/C(=N\c1ccccc1)Nc1ccccc1)c1ccccc1 (racemic)
- selectivity ratio [4]: 2.25
- CC50 at 48 h [5]: 153 µM
- pEC50 (Influenza A virus [6]): ≤ 3.70
- pEC50 (Influenza A virus [7]): 4.17

SMILES: CCCC(=O)N(CC(C)/C(=N\c1ccccc1)Nc1ccccc1)c1ccccc1 (racemic)
- selectivity ratio [3]: 2.2
- selectivity ratio [4]: 9
- CC50 at 48 h [5]: 216 µM
- pEC50 (Influenza A virus [6]): 4.01
- pEC50 (Influenza A virus [7]): 4.62

SMILES: CCCCCCCCC(=O)N(CC(C)/C(=N\c1ccccc1)Nc1ccccc1)c1ccccc1.Cl (racemic)
- Activity (H3N2 subtype [1]): Active
- Activity (Mus musculus [10]): Non-toxic
- Activity (Mus musculus [11]): Non-toxic
- Activity (Mus musculus [12]): Non-toxic
- Activity (Influenza A virus [2]): Active
- selectivity ratio [3]: 125
- selectivity ratio [4]: 260
- CC50 at 48 h [5]: 247 µM
- pEC50 (Influenza A virus [6]): 5.70
- pEC50 (Influenza A virus [7]): 6.02
- Activity (H3N2 subtype [8]): inactive
- LD50 at 120 h [9]: 3000 mg/kg

SMILES: N=C(N)CCNC(=O)[C@@H]1CC[C@H](N)C1 [(1R,3S)-AMIDINOMYCIN]
- LD50 at 120 h [9]: 10 mg/kg

SMILES: CC(N)C12CC3CC(CC(C3)C1)C2 (stereo not drawn) [RIMANTADINE]
- selectivity ratio [3]: 32
- selectivity ratio [4]: 256
- CC50 at 48 h [5]: 1400 µM
- pEC50 (Influenza A virus [6]): 4.36
- pEC50 (Influenza A virus [7]): 5.26
- Activity (H3N2 subtype [8]): Active
- LD50 at 120 h [9]: 175 mg/kg
